# According to ChEMBL document CHEMBL1921780, “Novel 3-nitro-1H-1,2,4-triazole-based aliphatic and aromatic amines as anti-chagasic agents” (J Med Chem, 2011):
# Experiments:
# [1] = system: Leishmania donovani; assay: Antileishmanial activity against Leishmania donovani MHOM-ET-67/L82 axenic amastigotes after 72 hrs by alamar blue assay; conditions: MHOM-ET-67/L82, 72 h
# [2] = system: Trypanosoma cruzi; assay: Antitrypanosomal activity against amastigotes of Trypanosoma cruzi Tulahuen C4 infected in rat L6 cells after 72 hrs by alamar blue assay; conditions: Tulahuen C4, L6, 72 h
# [3] = Selectivity index, ratio of IC50 for rat L6 cells to IC50 for Trypanosoma brucei rhodesiense STIB 900; format: toxicity, cell-based; conditions: L6 cells versus Trypanosoma brucei rhodesiense STIB 900, read-out: Ratio IC50
# In short: (§1)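 Selectivity index is the L6 myoblast IC50 divided by the IC50 for each parasite. L. donovani was tested as axenic amastigotes. Both IC50s came from 96-well dose-response screens fitted by linear regression of sigmoidal curves.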
# [4] = system: Trypanosoma brucei rhodesiense; assay: Antitrypanosomal activity against blood stream form of Trypanosoma brucei rhodesiense STIB 900 […] after 72 hrs by alamar blue assay; format: functional, organism-based; conditions: STIB 900, 72 h
# [5] = system: L6; assay: Cytotoxicity against rat L6 cells after 72 hrs by alamar blue assay; format: cell-based; conditions: L6, 72 h
# In short: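 Run in 96-well plates with a compound dose series. T. cruzi was tested as amastigotes inside infected L6 rat skeletal myoblasts. Uninfected L6 cells were used for cytotoxicity. IC50 was obtained by linear regression from sigmoidal dose–inhibition curves.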
# [6] = Selectivity index, ratio of IC50 for rat L6 cells to IC50 for Trypanosoma cruzi Tulahuen C4; format: toxicity, cell-based; conditions: L6 cells versus Trypanosoma cruzi Tulahuen C4, read-out: Ratio IC50
# In short: as §1
# [7] = Selectivity index, ratio of IC50 for rat L6 cells to IC50 for Leishmania donovani MHOM-ET-67/L82; format: toxicity, cell-based; conditions: L6 cells versus Leishmania donovani MHOM-ET-67/L82, read-out: Ratio IC50
# In short: as §1
# [8] = Dissociation constant, pKa of the compound; format: physicochemical
# [9] = system: Trypanosoma cruzi; assay: Ratio of benznidazole IC50 to compound IC50 for Trypanosoma cruzi Tulahuen C4 infected in rat L6 cells after 72 hrs by alamar blue assay; format: functional
Structure (SMILES),IC50 [1] [µM],IC50 [2] [µM],selectivity ratio [3],IC50 [4] [µM],IC50 [5] [µM],selectivity ratio [6],selectivity ratio [7],pKa [8],Ratio IC50 [9]
Cc1cc(NCCCn2ccnc2[N+](=O)[O-])nc(N)n1,> 95.7,7.08,> 28,10.3,> 287,> 41,–,–,–
COc1ccc2nc3cc(Cl)ccc3c(NCCCCn3cnc([N+](=O)[O-])n3)c2c1,10.2,0.151,74,0.134,9.94,66,1,8.84,–
Cc1nc(C(F)(F)F)nc(NCCCn2ccnc2[N+](=O)[O-])c1C,20.1,4.28,> 16,15.2,> 236,> 55,> 12,–,–
Cl.O=[N+]([O-])c1ncn(CCCN(Cc2ccc3cc(Br)ccc3n2)Cc2ccc3cc(Br)ccc3n2)n1,9.33,0.32,99,0.463,46,144,5,6.87,4.2
FC(F)(F)c1cc(CNCCCCn2cncn2)cc(C(F)(F)F)c1,172,123,> 7,32.3,> 224,> 2,> 1,–,–
COc1cc2nc(Cl)nc(NCCCCn3ccnc3[N+](=O)[O-])c2cc1OC,3.63,0.968,7,2.26,16.5,17,5,–,–
Cl.O=[N+]([O-])c1ncn(CCCCNc2ccnc3cc(C(F)(F)F)ccc23)n1,137,0.305,973,0.117,114,373,1,7.53,4.4
Nc1nc(N)nc(Nc2ccc([As]3SCC(CO)S3)cc2)n1 (stereo not drawn) [MELARSOPROL],–,–,–,0.01,–,–,–,–,–
Cl.O=[N+]([O-])c1ncn(CCCCNc2nc(-c3ccccc3)nc3ccccc23)n1,8.69,1.74,137,0.562,77,44,9,5.06,0.8
O=[N+]([O-])c1nccn1CCCCNc1ccnc2cc(Cl)ccc12,39.1,3.51,36,1.87,66.8,19,2,–,–
O=C1C(Cl)=C(NCCCn2ccnc2[N+](=O)[O-])C(=O)c2ccccc21,0.516,30.1,6,0.621,3.91,–,8,–,–
O=[N+]([O-])c1nccn1CCCCNc1c2ccccc2nc2ccccc12,14.8,0.926,3,0.601,1.68,2,–,–,–
Cc1nc(NCCCn2ccnc2[N+](=O)[O-])c2ccccc2n1,68.3,2.1,9,3.46,31.6,15,–,–,–
O=[N+]([O-])c1nccn1CCCN(Cc1cccc(C(F)(F)F)c1)Cc1cccc(C(F)(F)F)c1,4.27,8.02,4,21.6,79.6,10,19,–,–
O=[N+]([O-])c1nccn1CCCNCc1ccc2cc(Br)ccc2n1,80.3,6.05,16,8.56,137,23,2,–,–
O=[N+]([O-])c1nccn1CCCNc1ccnc2cc(Cl)ccc12,54.4,1.04,18,1.4,24.9,24,–,–,–
O=[N+]([O-])c1ncn(CCCN(Cc2cc(C(F)(F)F)cc(C(F)(F)F)c2)Cc2cc(C(F)(F)F)cc(C(F)(F)F)c2)n1,4.87,1.96,10,8.17,78.8,40,16,–,–
O=[N+]([O-])c1nccn1CCCNCc1cc(C(F)(F)F)cc(C(F)(F)F)c1,> 69.4,24.5,10,13.8,140,6,< 2,–,–
Cl.O=[N+]([O-])c1ncn(CCCCNc2ccnc3cccnc23)n1,> 276,0.46,220,0.435,95.8,208,–,6.81,2.9
O=[N+]([O-])c1nccn1CCCCNc1nc(-c2ccccc2)nc(Cl)c1-c1ccccc1,12.4,9.67,1,15.5,11.7,1,1,–,–
O=[N+]([O-])c1nccn1CCCN(Cc1ccc2cc(Br)ccc2n1)Cc1ccc2cc(Br)ccc2n1,18.7,4.67,7,14.2,93.6,20,5,–,–
Cc1cc(NCCCn2cnc([N+](=O)[O-])n2)nc(N)n1,> 95.4,33.7,> 131,2.19,> 286,> 8,–,–,–
O=[N+]([O-])c1nccn1CCCCNc1nc(-c2ccccc2)nc2ccccc12,6.17,3.63,12,2.76,32.5,9,5,–,–
Cc1cc(NCCCCn2ccnc2[N+](=O)[O-])nc(N)n1,98.1,41.8,> 23,11.8,> 275,> 7,> 3,–,–
O=[N+]([O-])c1nccn1CCCN1CCN(Cc2ccc(C(F)(F)F)cc2)CC1,> 191,20.7,> 13,15.3,> 191,> 9,–,–,–
O=C1C(Cl)=C(NCCCn2cnc([N+](=O)[O-])n2)C(=O)c2ccccc21,6.53,15.6,8,0.882,7.16,–,1,–,–
O=[N+]([O-])c1nccn1CCNc1c2ccccc2nc2ccccc12,9.09,0.996,–,0.996,0.308,–,–,–,–
Clc1ccc2c(NCCCCn3cncn3)ccnc2c1,> 298,92.1,> 14,21.8,> 298,> 3,–,–,–
O=[N+]([O-])c1nccn1CCCN(Cc1ccc(C(F)(F)F)cc1)Cc1ccc(C(F)(F)F)cc1,6.49,3.77,> 7,23,> 172,> 46,> 27,–,–
